Results: publication PMC11962346 (Chemistry (Weinheim an Der Bergstrasse, Germany), 2025)
*1 amine or outer side, *2 acyl side, *3 side chain or, on linkers, in order; H or OH if unused. Where a SMILES comes first, the peptide text is derived from it. Bridges are numbered along the chain shown (N, C = ends). The star is where a group is joined. X1 = CC(C)C[C@@H](CNC(=O)N1C[C@@H](SCCCCCC[*:1])C[C@H]1C(N)=O)NC(=O)NC[C@H](CC(C)C)N[*:2]; X4 = CC(C)C[C@@H](CNC(=O)N1CCC[C@H]1C(N)=O)NC(=O)NC[C@H](CC(C)C)N*; X2 = CC(C)C[C@@H](CNC(=O)N[C@@H](C)CNC(=O)N1CCC[C@H]1C(N)=O)N*

What was measured:
p53‐hDM2 interaction = p53‐hDM2 interaction (Homo sapiens, UniProt Q00987); assay: TR-FRET; format: binding; settings: for IC50: IC50±SEM hDM2, 9-point curves in duplicates; for inhibition at 0.1 µM: read-out: Inhibition at 100 nM (%) hDM2
Sequence of p53‐hDM2 interaction (Q00987 whole entry): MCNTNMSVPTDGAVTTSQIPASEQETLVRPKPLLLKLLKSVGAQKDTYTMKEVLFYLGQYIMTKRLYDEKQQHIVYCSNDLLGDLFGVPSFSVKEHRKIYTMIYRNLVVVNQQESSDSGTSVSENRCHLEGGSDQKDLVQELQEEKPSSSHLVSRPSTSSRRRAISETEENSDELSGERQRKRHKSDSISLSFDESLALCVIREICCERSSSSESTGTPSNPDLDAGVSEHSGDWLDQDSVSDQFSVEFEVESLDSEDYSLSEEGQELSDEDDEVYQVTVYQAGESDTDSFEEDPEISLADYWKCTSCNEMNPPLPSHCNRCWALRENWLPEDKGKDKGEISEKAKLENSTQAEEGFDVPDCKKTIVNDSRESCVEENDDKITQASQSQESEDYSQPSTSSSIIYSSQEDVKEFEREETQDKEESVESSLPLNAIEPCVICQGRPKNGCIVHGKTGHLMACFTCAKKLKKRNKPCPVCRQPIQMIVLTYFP

p53‐hDMX interaction = target: T1, p53‐hDMX interaction (Homo sapiens, UniProt O15151); assay: TR-FRET; format: binding; settings: for IC50: IC50±SEM hDMX, 9-point curves in duplicates; for inhibition at 0.1 µM: read-out: Inhibition at 100 nM (%) hDMX
T1 sequence (O15151 1-490): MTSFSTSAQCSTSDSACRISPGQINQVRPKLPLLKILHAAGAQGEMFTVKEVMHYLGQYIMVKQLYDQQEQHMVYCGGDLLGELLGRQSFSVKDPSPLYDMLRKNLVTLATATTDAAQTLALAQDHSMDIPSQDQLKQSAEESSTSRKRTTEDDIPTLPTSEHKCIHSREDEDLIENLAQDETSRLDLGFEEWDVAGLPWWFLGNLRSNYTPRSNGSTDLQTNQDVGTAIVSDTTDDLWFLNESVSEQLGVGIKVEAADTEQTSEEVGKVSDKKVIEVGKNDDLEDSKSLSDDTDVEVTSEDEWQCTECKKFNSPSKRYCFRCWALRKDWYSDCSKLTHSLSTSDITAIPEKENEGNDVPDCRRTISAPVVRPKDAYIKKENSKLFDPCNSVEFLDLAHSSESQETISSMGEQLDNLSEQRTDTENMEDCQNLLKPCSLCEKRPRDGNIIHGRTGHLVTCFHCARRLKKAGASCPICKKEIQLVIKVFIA

p53wt HCT116 cells = assay: Western blot of p53 protein levels; format: cell-based, human; settings: 6 hours treatment, 0.1 to 40 µM
In short: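 p53wt HCT116 cells in exponential growth, seeded one day ahead, were exposed to test compound for 6 h without serum, then lysed in RIPA. SDS-PAGE, wet transfer to nitrocellulose, 5% BSA/TBS-T block 1 h RT. Anti-p53 and anti-GAPDH overnight at 4 °C, infrared anti-mouse secondary 1.5 h RT. Positive control was a reference hDM2 inhibitor. Three independent biological replicates.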

HCT116 cells [1] = assay: RT-qPCR of p53 target genes p21 and hDM2; format: cell-based, human; settings: 6 hours treatment, n=3
HCT116 cells [2] = assay: MTS cell viability assay; format: cell-based, human; settings: 3 days of incubation
In short: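 HCT116 cells (passages 47–50; DMEM, 10% heat-inactivated FCS, 37 °C, 5% CO₂) seeded at 3×10³ cells/well with test compound at various concentrations in serum-free medium for 8 h. Serum (10%) then added for 64 h more. MTS reagent added, absorbance read at 490 nm, % viability taken versus untreated cells. Two independent experiments, three technical replicates each.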

**Q.** What does the source list for `CC(C)C[C@@H](CNC(=O)N[C@@H](C)CNC(=O)N1CCC[C@H]1C(N)=O)NC(=O)[C@H](C)NC(=O)[C@H](Cc1c[nH]c2ccccc12)NC(=O)[C@H](Cc1ccc(O)cc1)NC(=O)[C@H](CCC(=O)O)NC(=O)[C@H](C)NC(=O)[C@H](Cc1ccccc1)NC(=O)[C@H](CO)NC(=O)[C@@H](N)[C@@H](C)O` [Compound 3] (H-TSFAEYWA-X2)?
**A.** IC50 (p53‐hDM2 interaction): 54 ± 17 nM; inhibition at 0.1 µM (p53‐hDM2 interaction): 43%; IC50 (p53‐hDMX interaction): 247 ± 42 nM; inhibition at 0.1 µM (p53‐hDMX interaction): 19%

**Q.** `CC(C)C[C@@H](CNC(=O)N1CCC[C@H]1C(N)=O)NC(=O)NC[C@H](CC(C)C)NC(=O)[C@H](C)NC(=O)[C@H](Cc1c[nH]c2ccccc12)NC(=O)[C@H](Cc1ccc(O)cc1)NC(=O)[C@H](CCC(=O)O)NC(=O)[C@H](C)NC(=O)[C@H](Cc1ccccc1)NC(=O)[C@H](CO)NC(=O)[C@@H](N)[C@@H](C)O` [Compound 4] (H-TSFAEYWA-X4) was tested. Which IC50 (p53‐hDM2 interaction) did it give?
**A.** Its IC50 is 6.13 ± 0.08 nM.

**Q.** And the inhibition at 0.1 µM (p53‐hDM2 interaction)?
**A.** The inhibition at 0.1 µM was 99%.

**Q.** What about the IC50 (p53‐hDMX interaction) of the same molecule?
**A.** Its IC50 is 115 ± 5 nM.

**Q.** What about the inhibition at 0.1 µM (p53‐hDMX interaction) of the same molecule?
**A.** The inhibition at 0.1 µM was 46%.

**Q.** Which IC50 (p53‐hDM2 interaction) does the source give for `CC(C)C[C@H]1CNC(=O)N2C[C@H](C[C@H]2C(N)=O)SCCCCCCSC[C@H](NC(=O)[C@H](Cc2ccccc2)NC(=O)[C@H](CO)NC(=O)[C@@H](N)[C@@H](C)O)C(=O)N[C@@H](CCC(=O)O)C(=O)N[C@@H](Cc2ccc(O)cc2)C(=O)N[C@@H](Cc2c[nH]c3ccccc23)C(=O)N[C@@H](C)C(=O)N[C@@H](CC(C)C)CNC(=O)N1` [Compound 8 a] (H-TSFCEYWA; linker 4-C via X1) here?
**A.** Its IC50 is 1.91 ± 0.05 nM.

**Q.** What about the inhibition at 0.1 µM (p53‐hDM2 interaction) of the same molecule?
**A.** Its inhibition at 0.1 µM is 99%.

**Q.** And the IC50 (p53‐hDMX interaction)?
**A.** Its IC50 is 75 ± 4 nM.

**Q.** And the inhibition at 0.1 µM (p53‐hDMX interaction)?
**A.** The inhibition at 0.1 µM was 66%.

**Q.** `CC(=O)N[C@@H](CCCCN)C(=O)N[C@H](C(=O)N[C@@H](Cc1ccccc1)C(=O)N[C@H]1CSCCCCCCS[C@H]2C[C@@H](C(N)=O)N(C2)C(=O)NC[C@H](CC(C)C)NC(=O)NC[C@H](CC(C)C)NC(=O)[C@H](C)NC(=O)[C@H](Cc2c[nH]c3ccccc23)NC(=O)[C@H](Cc2ccc(O)cc2)NC(=O)[C@H](CCC(=O)O)NC1=O)[C@@H](C)O` [Compound 10 a] (Ac-KTFCEYWA; linker 4-C via X1) was tested. Which IC50 (p53‐hDM2 interaction) did it give?
**A.** Its IC50 is 3 ± 0.1 nM.

**Q.** What about the IC50 (p53‐hDMX interaction) of the same molecule?
**A.** Its IC50 is 63 ± 12 nM.

**Q.** And the “p53 protein levels (western blot)” value (p53wt HCT116 cells)?
**A.** The value was “dose‐dependent increase of p53 levels”.

**Q.** And the “mRNA of target genes p21 and hDM2 (RT-qPCR)” value (HCT116 cells [1])?
**A.** The value was “dose‐dependent induction of mRNA of target genes p21 and hDM2”.

**Q.** What about the “viability of p53wt HCT116 cells (in words)” value (HCT116 cells [2]) of the same molecule?
**A.** The value was “effective in reducing the viability of p53wt HCT116 cells in a concentration‐dependent manner”.
